From PubChem BioAssay AID504358 (Southern Research Specialized Biocontainment Screening …, 2011)
Activity calls are given as the source filed them.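 The calls were made as follows: active = compounds blocking phage killing of the bacteria by at least 50% at some tested dose; inactive = the rest.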

Tests used:
[1] = inhibition of K1F phage lysis of E. coli UTI89, confirmation, bacterial capsule biogenesis inhibitors, C7 control, OD600 (AID 504358); conditions: E. coli UTI89 K1F phage lysis inhibition, OD600; for SI: measured here: selectivity index CC50/IC50, stronger effect = higher value
In short: (§1)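 Material: E. coli UTI89 K1 cells with K1F phage; reagent: K1F phage, added after compound pre-exposure; incubation: 1.25 h compound, then 3 h phage, 37 °C; detection: absorbance at 600 nm, before infection and 3 h after; control set: phage-resistant kpsM mutant, wells with and without phage; replicates: quadruplicate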

[2] = tested on: E. coli UTI89 K1F phage lysis inhibition, OD600; test: as above; conditions: for CC50: measured here: cytotoxicity
In short: as §1

Row | IC50 [2] [µM] | Structure (SMILES) | SI [1] | CC50 [2] [µM] | outcome [1]
1 | 22.6 | CC1=NN2C(=N)/C(=C\c3ccc(SCc4ccco4)o3)C(=O)N=C2S1 | 4.4 | > 100 | 
2 |  | O=C(O)c1cc(-c2c[nH]c3ccccc23)nc2cc3ccccc3cc12 |  |  | inactive
3 |  | O=C(COc1ccc(Cl)cc1Cl)Nc1ccc(C(=O)Nc2ccccc2C(=O)O)cc1 |  | 45.3 | 
4 |  | O=C(NCc1cc([N+](=O)[O-])ccc1O)c1cccnc1Sc1ccccc1 |  | > 100 | 
5 |  | C=CCOc1ccc(C2c3c(oc4ccccc4c3=O)C(=O)N2CCCN2CCOCC2)cc1 (stereo unspecified) |  | > 100 | inactive
6 |  | Cc1ccc(C2c3c(oc4cc(C)c(C)cc4c3=O)C(=O)N2CCCN2CCOCC2)cc1 (stereo unspecified) |  | 44.4 | inactive
7 |  | O=C(O)c1cc(-c2cccc(Cl)c2)nc2cc3ccccc3cc12 |  |  | inactive
8 |  | Cc1cc(C)c2c(=O)c(-c3cc(C(=O)O)c4cc5ccccc5cc4n3)coc2c1 |  |  | inactive
9 | 3 | O=C(Nc1ccncc1)c1ccc2ncsc2c1 | > 33 | > 100 | 
10 | 69.8 | CC1(C(=O)O)CCC(C(=O)Nc2ccc3ccccc3c2)C1(C)C (stereo unspecified) | > 1.4 | > 100 | 
11 | 3.3 | O=C(ONc1ccc(N=NC(=O)c2ccccc2O)cc1)c1ccccc1 | 13.7 | 45.1 | 
12 | 26.1 | O=C(NCc1cc([N+](=O)[O-])ccc1O)c1cccnc1Sc1ccccc1Cl | > 3.8 | > 100 | 
13 |  | COc1ccc(OC)c(-c2cc(C(=O)O)c3cc4ccccc4cc3n2)c1 |  |  | inactive
14 | 10.6 | COc1ccc2nc(NC(=O)c3ccc(Br)s3)sc2c1 | > 9.4 | > 100 | 
15 | 6.2 | CCOc1ccc(-c2cc(NC(=O)c3c(F)cccc3F)c(C(=O)O)s2)cc1 | 10.8 | 66.7 | 
